Compounds with a hit are over-represented: about 0.55% of the library has one in this group of screens.
V1aR counter – counter-screen for oxytocin receptor agonists: human V1a receptor agonists. P37288. CHO-V1R cells, Fluo-8 calcium fluorescence, agonist mode; 0% DMSO, 100% 3 nM vasopressin. activation, % at 3 µM. hit rate 0.25% among 320,000;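 active means activation above the mean activation of all tested compounds plus 3 SD, per screening run, cut at about 20% in these data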;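 further: signal is peak over basal fluorescence ratio across a 100 second FLIPR read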
OXTR potentiator – potentiates the human oxytocin receptor response; CHO-OTR cells, Fluo-8 calcium fluorescence, potentiator mode; 0% = oxytocin EC15, 100% = EC100; activation, % at 3 µM; hit rate 0.061% among 320,000; AID 2445;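 active means activation above that plate's cutoff, the mean activation of tested compounds plus 3 SD, cut at about 6.6% in these data, passing the limit was not always enough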
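assay system = CHO-OTR cells, human receptor | schedule = compound 6 min at room temperature before oxytocin, 100 s read | detection = Fluo-8 intracellular calcium fluorescence, ex 470-495, em 515-575 nm | evaluation = normalized max/min fluorescence ratio, % activation | control set = EC15 oxytocin alone as 0%, 75 nM oxytocin (EC100) as 100%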
TRPML3 agonist – agonists of human TRPML3 channel; hit rate 0.29% among 220,000; activation, % at 3 µM; Q8TDD5; HEK293 TRPML3-YFP, Fluo-8 calcium fluorescence; 100% = the carbachol control signal; AID 1448;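 active means activation above its plate's cutoff, the mean activation of the plate's test wells plus 3 SD, cut at about 12% in these data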
Target sequence (Q8TDD5 whole entry, looked up): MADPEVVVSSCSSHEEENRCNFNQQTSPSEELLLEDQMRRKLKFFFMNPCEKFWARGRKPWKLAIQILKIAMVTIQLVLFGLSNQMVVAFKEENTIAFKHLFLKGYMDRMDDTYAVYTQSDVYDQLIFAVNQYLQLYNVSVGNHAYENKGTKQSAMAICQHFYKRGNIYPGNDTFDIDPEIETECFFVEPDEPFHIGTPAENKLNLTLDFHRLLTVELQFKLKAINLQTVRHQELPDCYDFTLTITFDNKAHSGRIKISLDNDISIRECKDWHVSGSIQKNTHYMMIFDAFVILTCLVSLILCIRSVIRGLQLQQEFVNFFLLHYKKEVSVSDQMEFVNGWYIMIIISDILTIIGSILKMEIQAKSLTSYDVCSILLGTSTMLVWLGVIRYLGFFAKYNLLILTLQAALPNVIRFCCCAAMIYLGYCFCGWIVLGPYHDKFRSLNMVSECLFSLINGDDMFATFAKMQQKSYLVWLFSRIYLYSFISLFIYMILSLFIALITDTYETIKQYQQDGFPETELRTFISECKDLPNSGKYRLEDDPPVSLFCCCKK
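Test system: TRPML3-YFP stable HEK293 cells. Doses: single point at 3 µM. Incubation: dye loading 1 h 37 °C then 30 min ambient, 125 s read. Signal: Fluo-8 calcium dye fluorescence, ex 470-495, em 515-575 nm. Measure: percent activation from peak-to-basal fluorescence ratio, scaled between DMSO and carbachol.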
TRPN1 ag – agonists of zebrafish TRPN1 channel; activation, % at 3 µM; HEK293 zebrafish TRPN1-YFP, Fluo-8 calcium fluorescence; 100% = response to 87 µM carbachol; hit rate 0.18% among 220,000;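 active means activation above its plate's cutoff, the mean activation of test wells on that plate plus 3 SD, cut at about 19% in these data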
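Assay system: Zebrafish TRPN1-YFP in HEK293 cells | Incubation: Dye loading 1 h at 37 °C, then 30 min room temperature | Measured by: Kinetic Fluo-8 fluorescence, ex 470-495, em 515-575 nm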
OXTR agonist – activates the human oxytocin receptor. hit rate 0.32% among 320,000. activation, % at 3 µM. AID 2435. P30559. CHO-OTR cells, Fluo-8 calcium fluorescence; normalized: DMSO 0%, oxytocin 100%;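 active means activation above the mean of all tested compounds plus 3 SD, cutoff set per screening run, cut at about 20% in these data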;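 further: peak over basal fluorescence ratio from a 100 s FLIPR kinetic read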
Numbers stand for hits; - = inactive; . = no result shown.

SMILES | V1aR counter | OXTR potentiator | TRPML3 agonist | TRPN1 ag | OXTR agonist
O=S(=O)(c1ccc(N2CCC(c3ccc(Cl)cc3)=N2)cc1)N(CCO)CCO | - | - | - | - | -
N#C/C(=C\c1ccc(N2CCCCC2)o1)C(=O)Nc1cccc(Br)c1 | 199 | - | 14 | 20 | 187
O=C(CNCc1ccc(F)cc1)Nc1ccc(C(=O)N2CCCCC2)cc1 | - | - | . | . | -
N#CC(C#N)=C1C=C2C=C(N3CCCCCC3)CCC2CC1 (configuration not stated) | . | . | 365.7 | 890.7 | .
Cc1ccc(N2C(=O)c3ccc(C(=O)N4CCN(Cc5ccccc5)CC4)cc3C2=O)cc1 | 39.9 | - | - | - | 30.2
CC(C)Cc1nnc(NC(=O)c2ccc3c(c2)NC(=O)C(C)S3)s1 (configuration not stated) | - | - | . | . | -
O=C(COc1ccc(Cl)cc1)Nc1ncc([N+](=O)[O-])s1 | . | . | 19.9 | 29.7 | .
CN(C)c1ccc(/C=N/NC(=O)CCCO)cc1 | - | - | - | - | -
COc1ccccc1NC(=S)NC(=O)Cc1ccc(Cl)cc1 | 32.7 | - | . | . | 21.8
CC(SCc1ccccc1)C(=O)Nc1ccc(F)cc1 (configuration not stated) | - | - | - | - | -
FC(F)(F)c1nc(N2CCCC2)ncc1-c1nnnn1-c1ccc(Cl)cc1 | - | - | - | - | -
CC(C)NC(=O)CSc1c2c(nc3ccccc13)CCCC2 | - | - | - | - | -
Cc1cc(C(C)(C)CC(C)(C)C)ccc1OCCOCC[N+](C)(C)Cc1ccccc1 | 21 | - | . | . | 37
CN(C)c1ccc(NC(=O)Nc2ccc3snnc3c2)cc1 | - | - | - | 19 | -
O=C(Nc1ccccc1)Nc1ccc(Cl)c([N+](=O)[O-])c1 | - | - | - | - | -
CCOc1ccc(CN(C)C(=O)CCN2C(=O)c3ccccc3C2=O)cc1OC | - | - | . | . | -
Nc1c(C(=O)c2ccc(Cl)cc2)sc2nsc(SCCN3CCOCC3)c12 | - | - | - | 23.1 | -
Cc1cc(C)c(O)c(NC(=S)NC(=O)Cc2ccccc2)c1 | 28.6 | - | . | . | 31.1
CC(C)(C)C(=O)NC(=S)NNC(=O)c1ccc(Cl)cc1Cl | 122 | - | 103 | 171 | 98
Cc1cc(NC(=O)CN2C(=O)NC(C)(c3ccc(OC(F)F)cc3)C2=O)no1 (configuration not stated) | - | - | - | - | -
N#C/C(=C\c1coc2ccc(O)cc2c1=O)C(=O)Nc1nc2ccccc2s1 | 308 | - | 64 | 222 | 257
CN1CCN(C2=CC3=CC(=C(C#N)C#N)CCC3CC2)CC1 (configuration not stated) | . | . | 328.9 | 617.2 | .
O=c1c(O)c(-c2cccs2)oc2ccc(Cl)cc12 | 91.8 | - | 51.6 | 48.8 | 63.2
NNC(=O)CN1C(c2ccccc2Br)=Nc2ccc(Br)cc2C1c1ccccc1 (configuration not stated) | - | - | - | - | -
Nc1c(C(=O)c2ccccc2)sc2nsc(SCCN3CCCC3)c12 | - | - | 12.7 | 26.2 | -
SMILES | V1aR counter | OXTR potentiator | TRPML3 agonist | TRPN1 ag | OXTR agonist
O=C1CNC(=O)/C(=C\c2ccccc2)N1 | - | - | . | . | -
COc1cccc(NC(=O)CSCc2cc(=O)n3nc(C4CC4)sc3n2)c1 | - | - | . | . | -
CC(C)/C=C1\CC/C(=C\c2ccc(N(C)C)cc2)C1=O | 59 | - | - | 22 | 69
N#C/C(=C/c1ccc(N2CCOCC2)o1)c1nc2ccccc2[nH]1 | 21 | - | - | - | 40
N#C/C(=C\c1ccc(N2CCCCC2)o1)C(N)=O | - | - | - | - | -
CN1/C(=C/c2cccc[n+]2CCO)Sc2ccccc21 | - | - | . | . | -
O=C(CN1CCN(S(=O)(=O)c2ccc(F)cc2)CC1)Nc1ccc2c(c1)OCCO2 | - | - | - | - | -
O=C(Cc1ccc(Br)cc1)Nc1ncc([N+](=O)[O-])s1 | - | - | 14.0 | 20.8 | -
CC1(C)CC[C@]2(C(=O)O)CC[C@]3(C)C(=CC[C@@H]4[C@@]5(C)CC[C@H](O[C@@H]6O[C@H](C(=O)O)[C@@H](O)[C@H](O[C@@H]7OC[C@H](O)[C@H](O)[C@H]7O)[C@H]6O)C(C)(C)[C@@H]5CC[C@]43C)[C@@H]2C1 | 108.4 | - | . | . | 56.0
